The subject of experiment [1] is Mycolicibacterium smegmatis. The experiment in a line: Antitubercular activity against Mycobacterium smegmatis ATCC 35797 at 200 ug/ml after 48 hrs by agar dilution method. It counts as functional, organism-based. The method in brief:
(§1)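 Agar dilution MIC method. Compounds were dissolved in DMSO at 1 mg/ml and mixed into molten agar at 200 µg/ml. Active compounds were further diluted through 100, 50, 25, 12.5 and 6.25 down to 0.625 µg/ml. Plates had 3–4 mm agar depth. Inocula were overnight Mueller–Hinton broth cultures diluted 1:100 and radially streaked, then incubated 35 °C for 48 h. Isoniazid was the reference; drug-free and DMSO controls were included.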
A general note: In agar dilution, organisms are placed on agar that contains the substance at set levels.

In experiment [2] the test system is Mycolicibacterium smegmatis. The experiment in a line: Antitubercular activity against Mycobacterium smegmatis ATCC 35797 after 48 hrs by agar dilution method. Particulars: ATCC 35797, 48 h. It counts as functional. The method in brief:
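MIC by agar dilution, NCCLS-like protocol. A 1 mg/ml DMSO stock is diluted in 10% molten agar to 200 µg/ml, then 100, 50, 25, 12.5, 6.25 down to 0.625 µg/ml. Plates are 3–4 mm deep. Overnight Mueller–Hinton cultures are diluted 1:100 and streaked radially. Incubation is 35 °C for 48 h. The control is DMSO in medium.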

Experiment [3] relates to Mycobacterium xenopi. The experiment in a line: Antitubercular activity against Mycobacterium xenopi ATCC 14470 after 48 hrs by agar dilution method. It counts as functional. Particulars: ATCC 14470, 48 h. In short, it runs like this:
as §1

For experiment [4], the system named is Mycobacteroides chelonae. The experiment in a line: Antitubercular activity against Mycobacterium chelonae ATCC 35751 after 48 hrs by agar dilution method. It counts as functional. The following applies: ATCC 35751, 48 h. The method in brief:
as §1

Experiment [5] deals with Mycobacterium intracellulare. The experiment in a line: Antitubercular activity against Mycobacterium intracellular ATCC 35743 after 48 hrs by agar dilution method. The class given is functional. Particulars: ATCC 35743, 48 h. The method in brief: as §1
In experiment [6] the test system is Mycobacteroides chelonae. In words: Antitubercular activity against Mycobacterium chelonae ATCC 35751 at 200 ug/ml after 48 hrs by agar dilution method. It counts as functional, organism-based. The method in brief:
(§2)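 Agar dilution screen. Compounds are dissolved in DMSO at 1 mg/ml stock and mixed into 10% molten agar to 200 µg/ml. Plates are poured 3–4 mm deep. Overnight Mueller–Hinton broth cultures are diluted 1:100 and streaked radially. Plates are incubated at 35 °C for 48 h. Controls are strain with DMSO and medium only.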

Experiment [7] concerns Mycobacterium xenopi. The experiment in a line: Antitubercular activity against Mycobacterium xenopi ATCC 14470 at 200 ug/ml after 48 hrs by agar dilution method. It counts as functional, organism-based. The method in brief:
as §2

Experiment [8] deals with Mycobacterium intracellulare. The experiment in a line: Antitubercular activity against Mycobacterium intracellular ATCC 35743 at 200 ug/ml after 48 hrs by agar dilution method. It counts as functional, organism-based. The method in brief:
as §2

In experiment [9] the test system is Mycobacterium xenopi. The experiment in a line: Ratio of compound MIC to isoniazid MIC for Mycobacterium xenopi ATCC 14470. It counts as functional.
Experiment [10] deals with Mycobacterium intracellulare. In words: Ratio of compound MIC to isoniazid MIC for Mycobacterium intracellular ATCC 35743. The class given is functional.
Experiment [11] concerns Mycobacteroides chelonae. The experiment in a line: Ratio of compound MIC to isoniazid MIC for Mycobacterium chelonae ATCC 35751. The class given is functional.
Experiment [12] deals with Mycolicibacterium smegmatis. The experiment in a line: Ratio of compound MIC to isoniazid MIC for Mycobacterium smegmatis ATCC 35797. It counts as functional.

16 compounds from ChEMBL document CHEMBL1250489, “Schiff bases of indoline-2,3-dione (isatin) derivatives and nalidixic acid carbohydrazide, synthesis, antitubercular activity and pharmacophoric model building” (2010) can be followed below.

Values after ≈ are worked out from the molar mass of the structure shown. Active and inactive are the calls of the source. The calls are words filed in the database; no cut-off is given here.

Broadly, the MIC is the lowest concentration found to suppress growth. As for `C=CCN1C(=O)/C(=N\NC(=O)c2cn(CC)c3nc(C)ccc3c2=O)c2cc(Br)ccc21`, in [1], the MIC entry was “inactive”.

Turning to `CCN1C(=O)/C(=N\NC(=O)c2cn(CC)c3nc(C)ccc3c2=O)c2ccccc21`, the minimum inhibitory concentration (MIC) (in [2]; in the experiment on Mycobacterium xenopi [3]; with Mycobacteroides chelonae [4]; in experiment [5]) was 200 µg/mL (≈ 496 µM) each time.

For `C=CCN1C(=O)/C(=N\NC(=O)c2cn(CC)c3nc(C)ccc3c2=O)c2ccccc21`, the MIC result in experiment [1] was “inactive”.

Consider `NNC(=O)c1ccncc1` [ISONIAZID], for which the MIC (in [2]; in the experiment on Mycobacterium xenopi [3]; against Mycobacteroides chelonae [4]; in experiment [5]) was 12.5 µg/mL (≈ 91.1 µM) in each case.

Take `CCn1cc(C(=O)N/N=C2\C(=O)N(C)c3ccccc32)c(=O)c2ccc(C)nc21`: the MIC in experiment [2] and in experiment [5] was 200 µg/mL (≈ 514 µM) in each case. The MIC result with Mycobacteroides chelonae [6] and in the experiment with Mycobacterium xenopi [7] was “inactive” in each case.

As to `CCN(CC)CN1C(=O)/C(=N\NC(=O)c2cn(CC)c3nc(C)ccc3c2=O)c2ccccc21`, the MIC entry in [1] is “inactive”.

In the case of `CCn1cc(C(=O)N/N=C2\C(=O)Nc3ccc(Br)cc32)c(=O)c2ccc(C)nc21`, the MIC in experiment [2] turned out to be 200 µg/mL (≈ 440 µM). The MIC entry (in the experiment with Mycobacteroides chelonae [6]; with Mycobacterium xenopi [7]; in experiment [8]) was “inactive” each time.

With `CCN1C(=O)/C(=N\NC(=O)c2cn(CC)c3nc(C)ccc3c2=O)c2cc(Br)ccc21`, the MIC (in experiment [2]; in the experiment on Mycobacterium xenopi [3]; in experiment [5]) was 100 µg/mL (≈ 207 µM) in each case. For the same compound, the MIC entry in the experiment on Mycobacteroides chelonae [6] was “inactive”.

Turning to `CCn1cc(C(=O)N/N=C2\C(=O)N(C)c3ccc(Br)cc32)c(=O)c2ccc(C)nc21`, the MIC entry in [1] was “inactive”.

`CCn1cc(C(=O)N/N=C2\C(=O)Nc3ccccc32)c(=O)c2ccc(C)nc21` came in with an MIC in experiment [2] of 100 µg/mL (≈ 266 µM). Besides, the MIC result (in the experiment with Mycobacteroides chelonae [6]; in the experiment with Mycobacterium xenopi [7]; in experiment [8]) was “inactive” throughout.

Take `CCn1cc(C(=O)N/N=C2\C(=O)N(Cc3ccccc3)c3ccc(Br)cc32)c(=O)c2ccc(C)nc21`: the MIC (in [2]; against Mycobacterium xenopi [3]; against Mycobacteroides chelonae [4]; in experiment [5]) was 50 µg/mL (≈ 91.8 µM) in each case.

Turning to `CCN(CC)CN1C(=O)/C(=N\NC(=O)c2cn(CC)c3nc(C)ccc3c2=O)c2cc(Br)ccc21`, the MIC result in experiment [1] was “inactive”.

In the case of `CCCN1C(=O)/C(=N\NC(=O)c2cn(CC)c3nc(C)ccc3c2=O)c2ccccc21`, in experiment [1], the MIC result is “inactive”.

As for `CCn1cc(C(=O)N/N=C2\C(=O)N(Cc3ccccc3)c3ccccc32)c(=O)c2ccc(C)nc21`, the Ratio (with Mycobacterium xenopi [9]; in experiment [10]; in the experiment on Mycobacteroides chelonae [11]; in [12]) was 20 each time. For the same compound, the MIC (in experiment [2]; in the experiment on Mycobacterium xenopi [3]; in the experiment with Mycobacteroides chelonae [4]; in experiment [5]) was 0.625 µg/mL (≈ 1.34 µM) in each case.

Consider `CCCN1C(=O)/C(=N\NC(=O)c2cn(CC)c3nc(C)ccc3c2=O)c2cc(Br)ccc21`, for which the MIC entry in [1] is “inactive”.

With `CCn1cc(C(=O)N/N=C2\C(=O)N(CN3CCN(C)CC3)c3ccccc32)c(=O)c2ccc(C)nc21`, the MIC entry in experiment [1] was “inactive”.
